Source: ChEMBL document CHEMBL1255324, “Absence of amphotericin B-tolerant persister cells in biofilms of some Candida species” (2008)
In brackets after ≈: the same amount, converted by molar mass. Activity calls are given as the source filed them. The rule behind the calls is not given here.

Legend:
[1] = tested on: Candida parapsilosis; experiment: Antifungal activity against Candida parapsilosis AAHB 4479 exponential-phase planktonic cell assessed as cell killing after 24 hrs; assay type: functional, organism-based
In short: (§1)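 Planktonic cells grown at 37°C with shaking in YNB/50 mM glucose. Exponential phase was 8 h for C. krusei, C. albicans and C. tropicalis, 11 h for C. parapsilosis and 18 h for C. glabrata; stationary phase was 48 h. Washed cells at ~10^7 cells ml−1 got amphotericin B (5–100 μg ml−1) in MOPS-buffered (pH 7) YNB glucose, 24 h at 37°C. Viable counts by plating. Two experiments in duplicate.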

[2] = tested on: Candida albicans; experiment: Antifungal activity against Candida albicans GDH 2346 exponential phase planktonic cell assessed as cell killing at 5 ug/ml after 24 hrs; assay type: functional, organism-based; in short: as §1
[3] = tested on: Candida albicans; experiment: Antifungal activity against Candida albicans SC5314 exponential/stationary phase planktonic cell assessed as cell killing at 100 ug/ml after 24 hrs; assay type: functional, organism-based; in short: as §1
[4] = tested on: Candida parapsilosis; experiment: Antifungal activity against Candida parapsilosis AAHB 4479 Biofilm assessed as resistant isolates after 24 hrs; assay type: functional
In short: (§2)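 Biofilms formed on 0.8 cm PVC discs. Standardized YNB/50 mM glucose-grown cells (OD520 0.8) adhered 1 h at 37°C, then grew 48 h at 37°C. Mature biofilms were exposed 24 h at 37°C to amphotericin B 5–100 μg ml−1 in YNB glucose buffered to pH 7 with 0.165 M MOPS; drug-free controls. Cells were scraped and vortexed off, washed in PBS, then viable counts were made by serial dilution and plating on YNB/200 mM glucose agar. Two independent experiments, each in duplicate.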

[5] = tested on: Candida albicans; experiment: Antifungal activity against Candida albicans SC5314 exponential/stationary phase planktonic cell assessed as persisters at 100 ug/ml after 24 hrs; assay type: functional, organism-based; in short: as §1
[6] = tested on: Candida tropicalis; experiment: Antifungal activity against Candida tropicalis AAHB 73 exponential-phase planktonic cell assessed as cell killing at 5 ug/ml after 24 hrs; assay type: functional, organism-based; in short: as §1
[7] = tested on: Candida albicans; experiment: Antifungal activity against Candida albicans SC5314 biofilm assessed as cell killing at 100 ug/ml after 24 hrs; assay type: functional, organism-based
In short: (§3)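 PVC discs (0.8 cm) seeded with washed YNB/50 mM glucose-grown cells (OD520 0.8), adhered 1 h at 37°C, washed, and grown 48 h at 37°C in medium. Biofilms exposed 24 h at 37°C to amphotericin B (5–100 μg ml−1) in YNB glucose buffered to pH 7 with 0.165 M MOPS; drug-free controls. Cells scraped, vortexed, PBS-washed, viable counts on YNB/200 mM glucose agar. Two experiments in duplicate.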

[8] = tested on: Nakaseomyces glabratus; experiment: Antifungal activity against Candida glabrata AAHB 12 exponential-phase planktonic cell assessed as cell killing at 5 ug/ml after 24 hrs; assay type: functional, organism-based; in short: as §1
[9] = tested on: Candida parapsilosis; experiment: Antifungal activity against Candida parapsilosis AAHB 4479 stationary-phase planktonic cell assessed as cell killing after 24 hrs; assay type: functional, organism-based; in short: as §1
[10] = tested on: Candida albicans; experiment: Antifungal activity against Candida albicans SC5314 biofilm persisters at 100 ug/ml after 24 hrs; assay type: functional, organism-based; in short: as §3
[11] = tested on: Pichia kudriavzevii; experiment: Antifungal activity against Candida krusei Glasgow exponential-phase planktonic cell assessed as cell killing at 5 ug/ml after 24 hrs; assay type: functional, organism-based; in short: as §1
[12] = tested on: Candida albicans; experiment: Antifungal activity against Candida albicans GDH 2346 stationary phase planktonic cell assessed as cell killing at 5 ug/ml after 24 hrs; assay type: functional, organism-based; in short: as §1
[13] = tested on: Pichia kudriavzevii; experiment: Antifungal activity against Candida krusei Glasgow Biofilm assessed as resistant isolates after 24 hrs; assay type: functional; in short: as §2
[14] = tested on: Candida albicans; experiment: Antifungal activity against Candida albicans GDH 2346; assay type: functional
[15] = tested on: Candida albicans; experiment: Antifungal activity against Candida albicans GDH 2346 Biofilm assessed as resistant isolate at 100 ug/ml after 24 hrs; assay type: functional; in short: as §2
[16] = tested on: Pichia kudriavzevii; experiment: Antifungal activity against Candida krusei Glasgow stationary-phase planktonic cell assessed as cell killing after 24 hrs; assay type: functional, organism-based; in short: as §1
[17] = tested on: Candida tropicalis; experiment: Antifungal activity against Candida tropicalis AAHB 73 stationary-phase planktonic cell assessed as cell killing after 24 hrs; assay type: functional, organism-based; in short: as §1

## C[C@@H]1[C@H](O)[C@@H](C)/C=C/C=C/C=C/C=C/C=C/C=C/C=C/[C@H](O[C@@H]2O[C@H](C)[C@@H](O)[C@H](N)[C@@H]2O)C[C@@H]2O[C@](O)(C[C@@H](O)C[C@@H](O)[C@H](O)CC[C@@H](O)C[C@@H](O)CC(=O)O[C@H]1C)C[C@H](O)[C@H]2C(=O)O [AMPHOTERICIN B]
[1]
  Activity: inactive
[2]
  Activity: Active
[3]
  Activity: Active
[4]
  Activity: 0.07%
[5]
  Activity: Active
[6]
  Activity: Active
[7]
  Activity: Active
[8]
  Activity: Active
[9]
  Activity: inactive
[10]
  Activity: Active
[11]
  Activity: Active
[12]
  Activity: Active
[13]
  Activity: 0.001%
[14]
  MIC: 1.3 µg/mL (≈ 1.41 µM)
[15]
  Activity: 0.01%
[16]
  Activity: inactive
[17]
  Activity: inactive
